Results taken from ChEMBL document CHEMBL1127347, “Synthesis and biological activity of bile acid-derived HMG-CoA reductase inhibitors. The role of 21-methyl in recognition of HMG-CoA reductase and the ileal bile acid transport system” (J Med Chem, 1994).

Assays:
Oryctolagus cuniculus [1] = species: Oryctolagus cuniculus; experiment: (§1) Tested for inhibition of Na+ -dependent [3H]taurocholate uptake into rabbit ileal brush border membrane vesicles; assay type: functional
Procedure, shortened: (§2)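 Ileal brush border vesicles from male New Zealand white rabbits (4-5 kg), prepared by Mg2+ precipitation and kept in liquid nitrogen. Vesicles (50 μg protein) in 10 mM Tris-Hepes pH 7.4/300 mM mannitol were added to medium at 30 °C containing 50 μM [3H]taurocholate with 100 mM NaCl or 100 mM KCl. Uptake stopped at 60 s with ice-cold stop solution, then filtration and scintillation. Na+-dependent uptake taken as NaCl minus KCl uptake; mean ± SD, 3-10 independent experiments with different membrane preparations.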

Oryctolagus cuniculus [2] = species: Oryctolagus cuniculus; experiment: as §1; assay type: functional; procedure, shortened: as §2; remark: listed apart in the source
[3] = target: T1, 3-hydroxy-3-methylglutaryl-coenzyme A reductase (Rattus norvegicus, UniProt P51639); experiment: Tested for inhibition of rat liver microsomal HMG-CoA reductase
T1 sequence (P51639 whole entry): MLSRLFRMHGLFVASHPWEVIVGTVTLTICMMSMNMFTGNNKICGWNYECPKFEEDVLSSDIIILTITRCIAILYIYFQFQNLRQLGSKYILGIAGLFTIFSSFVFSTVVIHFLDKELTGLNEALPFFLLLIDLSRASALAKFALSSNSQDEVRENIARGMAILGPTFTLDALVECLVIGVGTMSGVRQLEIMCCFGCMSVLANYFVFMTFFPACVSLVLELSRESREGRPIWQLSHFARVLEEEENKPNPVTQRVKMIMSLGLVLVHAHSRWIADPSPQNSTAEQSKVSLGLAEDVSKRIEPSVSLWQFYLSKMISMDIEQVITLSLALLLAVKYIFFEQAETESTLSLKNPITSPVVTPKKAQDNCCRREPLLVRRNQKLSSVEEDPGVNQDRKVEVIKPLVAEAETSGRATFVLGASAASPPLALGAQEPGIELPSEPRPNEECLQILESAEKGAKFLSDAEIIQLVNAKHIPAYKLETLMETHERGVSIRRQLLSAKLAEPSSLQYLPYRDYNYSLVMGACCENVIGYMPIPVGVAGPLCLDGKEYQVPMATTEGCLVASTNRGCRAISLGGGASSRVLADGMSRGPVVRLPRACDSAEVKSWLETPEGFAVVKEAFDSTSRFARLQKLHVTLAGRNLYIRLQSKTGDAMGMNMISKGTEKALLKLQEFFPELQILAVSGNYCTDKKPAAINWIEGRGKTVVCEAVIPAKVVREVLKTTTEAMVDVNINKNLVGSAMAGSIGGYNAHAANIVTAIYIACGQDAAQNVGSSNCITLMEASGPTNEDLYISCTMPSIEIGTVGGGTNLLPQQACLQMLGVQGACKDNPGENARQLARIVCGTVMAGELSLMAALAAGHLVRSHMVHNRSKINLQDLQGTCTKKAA
Procedure, shortened: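 Microsomes came from livers of male Wistar rats (200-220 g) fed 2% cholestyramine for 10 days. Assay at pH 7.4 with 40 μg microsomal protein, NADP, glucose-6-phosphate and G6P dehydrogenase. Mevalonolactone separated on anion-exchange column and counted. Six concentrations in triplicate; IC50 read graphically, mean ± SD of three independent experiments.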

HepG2 = experiment: Tested for inhibition of cholesterol biosynthesis in HEP G2 cells; assay type: functional, cell-based; conditions: Homo sapiens
Procedure, shortened: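 HEP G2 cells seeded at 5×10^4 cells/cm², grown 24 h in RPMI 1640/10% FCS, then 24 h in 10% lipoprotein-deficient serum. Cholesterol isolated by TLC and counted, corrected for recovery of [3H]cholesterol.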

| IC50 (Oryctolagus cuniculus [1]) | IC50 [3] | IC50 (HepG2) | SMILES | IC25 (Oryctolagus cuniculus [2]) | IC75 (Oryctolagus cuniculus [2]) |
| --- | --- | --- | --- | --- | --- |
| 28 µM |  |  | C[C@H](CCC(=O)NCCS(=O)(=O)O)[C@H]1CC[C@H]2[C@@H]3[C@H](O)C[C@@H]4C[C@H](O)CC[C@]4(C)[C@H]3CC[C@]12C [TAUROCHENODEOXYCHOLATE] | 13 µM | 61 µM |
| 85 µM | 0.65 µM | 16.1 µM | CC[C@H](C)C(=O)O[C@H]1C[C@H]2[C@@H](CC[C@@H]3C[C@H](O)CC[C@@]32C)[C@@H]2CCC([C@H](C)C[C@@H]3C[C@@H](O)CC(=O)O3)[C@@]12C (stereo partly specified) | 37 µM | 148 µM |
| 170 µM | 0.2 µM | 1.8 µM | CC[C@H](C)C(=O)O[C@H]1C[C@H]2[C@@H](CC[C@@H]3C[C@H](O)CC[C@@]32C)[C@@H]2CCC(CC[C@@H]3C[C@@H](O)CC(=O)O3)[C@@]12C (stereo partly specified) | 87 µM | > 250 µM |
| 92 µM | 7 µM | 54.8 µM | CC[C@H](C)C(=O)O[C@H]1C[C@H]2[C@@H](CC[C@@H]3C[C@H](O)CC[C@@]32C)[C@@H]2CCC([C@H](C)C[C@H]3C[C@@H](O)CC(=O)O3)[C@@]12C (stereo partly specified) | 47 µM | 166 µM |
| > 250 µM | 0.007 µM | 0.029 µM | CC[C@H](C)C(=O)O[C@H]1C[C@@H](C)C=C2C=C[C@H](C)[C@H](CC[C@@H]3C[C@@H](O)CC(=O)O3)[C@H]21 [LOVASTATIN] | 230 µM | > 250 µM |
| 186 µM | 1 µM | 8.2 µM | CC[C@H](C)C(=O)O[C@H]1C[C@H]2[C@@H](CC[C@@H]3C[C@H](O)CC[C@@]32C)[C@@H]2CCC(CC[C@H]3C[C@@H](O)CC(=O)O3)[C@@]12C (stereo partly specified) | 87 µM | > 250 µM |
| 83 µM |  |  | C[C@H](CCC(=O)O)[C@H]1CC[C@H]2[C@@H]3[C@H](O)C[C@@H]4C[C@H](O)CC[C@]4(C)[C@H]3C[C@H](O)[C@]12C [CHOLIC ACID] | 40 µM | 152 µM |
